# Source: the array DNA melting data of Ke et al. (doi:10.1101/2024.01.08.574731)
# Assays:
# [1] = folding enthalpy; higher = less favourable; fluorescence melt of hairpins on a sequencing array, two-state fit; settings: sodium 0.088 M
# Outline: (§1)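 In 50 mM Na-HEPES pH 8.0 containing 25 mM NaCl, hairpins from the library on a sequenced MiSeq flow cell were imaged for Cy3 fluorescence at 2.5 °C steps up to 60 °C, with Cy3 and quencher oligos annealed. After normalisation to pre-quench Cy3 and to control constructs, two-state fits with bootstrapping gave melting temperature and folding enthalpy. Four replicates were combined by inverse-variance weighting, and fitted temperatures were shifted up by 9.35 °C to match UV melts.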
# [2] = melting temperature; fluorescence melt of hairpins on a sequencing array, two-state fit, raised by 9.35 °C to match UV melts; settings: sodium 0.088 M
# Outline: as §1
Sequence,folding enthalpy [1] [kcal/mol],Tm [2] [°C]
GAATCTGGAAACAGACTC ((.((((....)))).)),-17.7,29.1
GCCGCGGCGAAAGCCGGC (((..(((....)))))),-7.85,68.6
GGTTTGGGAAACTAGACC (((.(.(....).).))),-18.1,30.7
GAGCACGAAAGTGGACTC ((((((....)))..))),-14.2,48.7
GCGTAAAAACGC ((((....)))),-19.9,46.4
GTCTACGAAAGTAAGAC ((((((....))).))),-24.2,46.5
GCTGACCGAAAGGTGAGC (((.(((....))).))),-38.4,55.4
GCGGTTCGAAAGAAACGC (((.(((....))).))),-33.7,69.1
GATACGGGAAACTGTATC (((((.(....).))))),-37.1,43.8
GAAAGCGAAAGCTACTTC ((((((....)))..))),-14.6,35.9
GATCCTAAGCAGGATC ((((((....)))))),-29.9,52.9
GAAGAAGAAATTCTTC ((((((....)))))),-18.5,38.1
GCGGTCGAAAGACTACGC ((((((....)))..))),-25.1,54.3
AGAAGCAGAAATGGTTCT ((((.((....)).)))),-27.4,34.5
GTTTCGCGAAAGCGAAC (((.(((....)))))),-10.4,53.9
GGAACTGGAAACGGTTTC (.(((.(....).))).),-17.9,30.4
GACTGCGAAAGCAACGTC ((((((....)))..))),-15.2,38.8
GCTCCCCCGAAAGGGAGC (((..(((....)))))),-29.4,66.1
GATGCGGGAAACCGTATC (((.(((....))).))),-34.4,50.3
GATCACGGGGTGATC ((((((...)))))),-33.6,60.3
GATCCGGCCCGGATC ((((((...)))))),-30.7,58.9
GATCAACTCATTGATC ((((((....)))))),-33.8,44.6
GCCACGCGAAAGCATGGC ((((.((....)).)))),-32.9,66.8

Sequence,folding enthalpy [1] [kcal/mol],Tm [2] [°C]
GATCCGACTCGGATC ((((((...)))))),-38.9,55.7
GATCACCCGAAAGGGATC (((..(((....)))))),-14,35.5
GATCAAGGCATTGATC ((((((....)))))),-34.5,50.5
GTCATCCCGAAAGGGGAC (((..(((....)))))),-14.1,37.8
GACTATGGAAACATAGCC (.(((((....))))).),-22.6,35.7
GTCGTTGGAAACAGTGAC (((..((....))..))),-13.5,32.4
CGTCGCCGGAAACGGACG (((..(((....)))))),-17.8,47.1
GTATCCGAAAGGAAATAC ((((((....)))..))),-16.8,31
GTTCCCCGAAAGGGAAAC (((.(((....))).))),-19.3,46.5
GCCCTGCGAAAGCGCGGC (((..((....))..))),-21.5,54.5
GATCTGGCGCCAGATC ((((((....)))))),-47.8,60.5
GATCTGGGCCCAGATC ((((((....)))))),-56.3,58.9
GGGCACGAAAGTGATCCC ((((((....)))..))),-19.4,50.3
GATCACAGCGGTGATC ((((((....)))))),-29.1,56.3
GATCTCCAAAGAGATC ((((((....)))))),-35.6,52.5
GCTCGCGAAAGCGAAAGC ((((((....)))..))),-14.4,54.3
GCCGGTGGAAACACTGGC (((.(((....))).))),-41.5,60
GATCACAAAAGTGATC ((((((....)))))),-36.8,54.7
GTGCAACCGAAAGGTCAC (((..(((....)))))),-16.6,40.1
GATGCCGAAAGGCGTATC ((((((....)))..))),-11.5,36.4
GATCCGTATGCGGATC ((((((....)))))),-40.3,63.2
GCCCTTCCGAAAGGAGGC (((..(((....)))))),-17.7,41.1
GGAGTTGGAAACGACTTC (.(((.(....).))).),-35.4,59.7

Sequence,folding enthalpy [1] [kcal/mol],Tm [2] [°C]
GGCTCCGAAAGGAACGCC ((((((....)))..))),-21,50.5
GCGAACGAAAGTTACGC ((((((....))).))),-22.7,51.5
GGGTCCACGAAAGTGCCC (((..(((....)))))),-17.9,40.8
CGGAACGGAAACGTCCCG (((.(((....))).))),-36.3,47.1
GTTTCGCGAAAGCGGAAC (((.(((....))).))),-23.4,59.2
GCGATTGGAAACAGTCGC ((((.((....)).)))),-42,54.2
GTAGCACGAAAGTGGTAC (((.(((....))).))),-33.7,60.9
ACAATGAAAATTGT (((((....))))),-11.1,34.8
GATCTGAAGCCAGATC ((((((....)))))),-33.2,45.5
GCTGCTCGAAAGAGAAGC (((.(((....))).))),-37.6,55.5
GCGCTAGGAAACTAGTGC ((.((((....)))).)),-44.7,53.3
GTGCATGCGAAAGCACAC (((..(((....)))))),-12.2,46.3
GATCTGTTAGCAGATC ((((((....)))))),-42.9,52.3
GATCGGGCGAAAGCCATC (((..(((....)))))),-10.2,22.6
TTCGTGAAAACGAA (((((....))))),-20.2,46.4
GGAGGAGGAAACCCCTCC (((((.(....).))))),-26.7,48.1
GCGCGGGGAAACCCACGC (((.(((....))).))),-35,61.6
GAGTTACGAAAGTAGCTC (((.(((....))).))),-34.5,51.2
GATTATGAAAATAATC ((((((....)))))),-29.5,40.1
GATCAAACAATTGATC ((((((....)))))),-22.6,37.1
GCGAGTAATCGC ((((....)))),-20.9,58.6
GAGTGCGAAAGCAGCTC ((((((....))).))),-19.9,51.3
GTTGCAGCGAAAGCTAAC (((..(((....)))))),-11.6,29.2
